BindingDB's records for doi:10.1016/j.bmcl.2005.08.013 (Kosan Biosciences, 2005)

The compounds below were run against Heat shock protein HSP 90-alpha (Homo sapiens, UniProt P07900) (assay: Binding affinity for human heat shock protein 90 in scintillation proximity assay).
Method in brief: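 Purified full-length human Hsp90 was used as the target protein. Binding was measured by scintillation proximity assay.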

SMILES	Kd
CO[C@H]1C=CC=C(C)C(=O)Nc2cc(O)c(N=CCF)c(c2O)C[C@@H](C)C[C@H](OC)[C@H](O)[C@@H](C)/C=C(\C)[C@@H]1OC(=O)NO [Geldanamycin derivative]	> 100 µM
CO[C@H]1C=CC=C(C)C(=O)Nc2cc(O)c(N=CCN(C)C)c(c2O)C[C@@H](C)C[C@H](OC)[C@H](O)[C@@H](C)/C=C(\C)[C@@H]1OC(=O)NN [Hydrazinecarboxylic acid (4E,6Z)-(13S,14S,17R,19S)-19-(2-dimethylamino-ethylamino)-13-(S)-hydroxy-8,14-dimethoxy-4,12,16-trimethyl-10-(R)-methyl-3,20,22-trioxo-2-aza-bicyclo[16.3.1]docosa-1(21),4,6,10,18-pentaen-9-yl ester]	> 100 µM
CO[C@H]1C=CC=C(C)C(=O)Nc2cc(O)c(N=CCF)c(c2O)C[C@@H](C)C[C@H](OC)[C@H](O)[C@@H](C)/C=C(\C)[C@@H]1OC(=O)NN [Hydrazinecarboxylic acid (4E,6Z)-(13S,14S,17R,19S)-19-(2-fluoro-ethylamino)-13-(S)-hydroxy-8,14-dimethoxy-4,12,16-trimethyl-10-(R)-methyl-3,20,22-trioxo-2-aza-bicyclo[16.3.1]docosa-1(21),4,6,10,18-pentaen-9-yl ester]	> 100 µM
CO[C@H]1C=CC=C(C)C(=O)Nc2cc(O)c(N3CCC3)c(c2O)C=C(C)C[C@H](OC)[C@H](O)[C@@H](C)/C=C(\C)[C@@H]1OC(=O)NN [Hydrazinecarboxylic acid (4E,6Z)-(13S,14S,17R,19S)-19-azetidin-1-yl-13-(S)-hydroxy-8,14-dimethoxy-4,12,16-trimethyl-10-(R)-methyl-3,20,22-trioxo-2-aza-bicyclo[16.3.1]docosa-1(21),4,6,10,18-pentaen-9-yl ester]	> 100 µM
CNC(=O)O[C@H]1/C(C)=C/[C@H](C)[C@@H](O)[C@@H](OC)C[C@H](C)Cc2c(O)c(cc(O)c2N=CCN(C)C)NC(=O)C(C)=CC=C[C@@H]1OC [Methyl-carbamic acid (4E,6Z)-(13S,14S,17R,19S)-19-(2-dimethylamino-ethylamino)-13-(S)-hydroxy-8,14-dimethoxy-4,12,16-trimethyl-10-(R)-methyl-3,20,22-trioxo-2-aza-bicyclo[16.3.1]docosa-1(21),4,6,10,18-pentaen-9-yl ester]	> 100 µM
CO[C@H]1C=CC=C(C)C(=O)Nc2cc(O)c(N=CCN(C)C)c(c2O)C[C@@H](C)C[C@H](OC)[C@H](O)[C@@H](C)/C=C(\C)[C@@H]1OC(=O)N(C)N [N-Methyl-hydrazinecarboxylic acid (4E,6Z)-(13S,14S,17R,19S)-19-(2-dimethylamino-ethylamino)-13-(S)-hydroxy-8,14-dimethoxy-4,12,16-trimethyl-10-(R)-methyl-3,20,22-trioxo-2-aza-bicyclo[16.3.1]docosa-1(21),4,6,10,18-pentaen-9-yl ester]	> 100 µM

More lines, now with the values ahead:

Kd	SMILES
> 100 µM	CO[C@H]1C=CC=C(C)C(=O)Nc2cc(O)c(N=CCN(C)C)c(c2O)C[C@@H](C)C[C@H](OC)[C@H](O)[C@@H](C)/C=C(\C)[C@@H]1OC(=O)c1ccc[nH]1 [1H-Pyrrole-2-carboxylic acid (E)-(8R,10R,15S,20S)-19-(2-dimethylamino-ethylamino)-13-(S)-hydroxy-8,14-dimethoxy-4,12,16-trimethyl-10-(S)-methyl-3,20,22-trioxo-2-aza-bicyclo[16.3.1]docosa-1(21),4,6,10,18-pentaen-9-yl ester]
> 100 µM	CO[C@H]1C=CC=C(C)C(=O)Nc2cc(O)c(N=CCN(C)C)c(c2O)C[C@@H](C)C[C@H](OC)[C@H](O)[C@@H](C)/C=C(\C)[C@@H]1OC(=O)c1cnc[nH]1 [3H-Imidazole-4-carboxylic acid (E)-(8R,10R,15S,20S)-19-(2-dimethylamino-ethylamino)-13-(S)-hydroxy-8,14-dimethoxy-4,12,16-trimethyl-10-(S)-methyl-3,20,22-trioxo-2-aza-bicyclo[16.3.1]docosa-1(21),4,6,10,18-pentaen-9-yl ester]
> 100 µM	CO[C@H]1C=CC=C(C)C(=O)Nc2cc(O)c(N=CCN(C)C)c(c2O)C[C@@H](C)C[C@H](OC)[C@H](O)[C@@H](C)/C=C(\C)[C@@H]1OC(=O)NCCN(C)C [(2-Dimethylamino-ethyl)-carbamic acid (4E,6Z)-(13S,14S,17R,19S)-19-(2-dimethylamino-ethylamino)-13-(S)-hydroxy-8,14-dimethoxy-4,12,16-trimethyl-10-(R)-methyl-3,20,22-trioxo-2-aza-bicyclo[16.3.1]docosa-1(21),4,6,10,18-pentaen-9-yl ester]
> 100 µM	CO[C@H]1C=CC=C(C)C(=O)Nc2cc(O)c(N=CCN(C)C)c(c2O)C[C@@H](C)C[C@H](OC)[C@H](O)[C@@H](C)/C=C(\C)[C@@H]1OC(=O)NCCO [(2-Hydroxy-ethyl)-carbamic acid (4E,6Z)-(13S,14S,17R,19S)-19-(2-dimethylamino-ethylamino)-13-(S)-hydroxy-8,14-dimethoxy-4,12,16-trimethyl-10-(R)-methyl-3,20,22-trioxo-2-aza-bicyclo[16.3.1]docosa-1(21),4,6,10,18-pentaen-9-yl ester]
> 100 µM	CO[C@H]1C=CC=C(C)C(=O)Nc2cc(O)c(N=CCN(C)C)c(c2O)C[C@@H](C)C[C@H](OC)[C@H](O)[C@@H](C)/C=C(\C)[C@@H]1OC(=O)NCC(N)=O [Carbamoylmethyl-carbamic acid (4E,6Z)-(13S,14S,17R,19S)-19-(2-dimethylamino-ethylamino)-13-(S)-hydroxy-8,14-dimethoxy-4,12,16-trimethyl-10-(R)-methyl-3,20,22-trioxo-2-aza-bicyclo[16.3.1]docosa-1(21),4,6,10,18-pentaen-9-yl ester]
> 100 µM	CONC(=O)O[C@H]1/C(C)=C/[C@H](C)[C@@H](O)[C@@H](OC)C[C@H](C)Cc2c(O)c(cc(O)c2N=CCN(C)C)NC(=O)C(C)=CC=C[C@@H]1OC [Geldanamycin derivative]
> 100 µM	CO[C@H]1C=CC=C(C)C(=O)Nc2cc(O)c(N3CCC3)c(c2O)C=C(C)C[C@H](OC)[C@H](O)[C@@H](C)/C=C(\C)[C@@H]1OC(=O)NO [Geldanamycin derivative]
